Results taken from ChEMBL document CHEMBL1121740, “2-l-Rhamnopyranosyl[1,2,4]triazolo[1,5-a]pyridine. 4' and 3' Oxidation products. Synthesis and structure-activity relationships” (J Med Chem, 1981).
Converted amounts (≈) assume the structure as drawn.

How the values were obtained:
[1] = Cytotoxicity at 100 ug/mL against normal mouse fibroblasts (C3H cells) cells; type: cell-based
Outline: (§1)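 Colony-forming (plating efficiency) assay. 200 C3H or S+L- 3T3 FL cells per well, grown in McCoy's 5a with 10% heat-inactivated FCS. Various product concentrations are added 24 h after seeding. Colonies are stained with May Grunwald Giemsa and counted on day +9. Percent colony formation is taken relative to untreated control cells, set as 100% plating efficiency.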

[2] = Cytotoxicity at 250 ug/mL against normal mouse fibroblasts (C3H cells) cells; type: cell-based; outline: as §1
[3] = Percent inhibition at 200 ug/mL for focus formation on day +10, using MSV assay on C3H cells without the addition of helper virus; type: functional; conditions: Mus musculus
Outline: (§2)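 MSV focus assay on C3H cells. 8 × 10⁴ cells are seeded per 60-mm dish and pretreated 24 h later with 20 µg/mL DEAE-dextran. Cells are infected with diluted MSV alone or MSV plus MuLV helper, with adsorption for 30 min at 37 °C. Filtered aqueous compound, diluted in medium, is added right after infection. Foci are counted on days 5 and 10. MSV titer was 7×10⁶.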

[4] = Percent inhibition at 200 ug/mL for focus formation on day +5, using MSV assay on C3H cells with optimal amount of helper virus; type: functional; conditions: Mus musculus; outline: as §2
[5] = Percent inhibition at 200 ug/mL for focus formation on day +5, using MSV assay on C3H cells without the addition of helper virus; type: functional; conditions: Mus musculus; outline: as §2
[6] = Cytotoxicity at 250 ug/mL against MSV transformed (S+L-cells) cells; type: cell-based; conditions: mouse; outline: as §1
[7] = Inhibitory action of Murine leukemia virus titer on S+L-cell in presence of the compound; type: functional; conditions: Mus musculus; read-out: ID50 (the source's name)
[8] = Percent inhibition at 200 ug/mL for focus formation using MLV assay on S+L- cells; type: functional; conditions: Mus musculus
[9] = Cytotoxicity at 100 ug/mL against MSV transformed (S+L-cells) cells; type: cell-based; conditions: mouse; outline: as §1
[10] = Cytotoxic dose that inhibit multiplication of normal fibroblast cells (C3H cells); type: cell-based; conditions: mouse, read-out: CD50 (the source's name)
Outline: (§3)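 Growth assay on C3H mouse fibroblasts. 10⁴ cells are seeded per well, and different doses of product are added 24 h later. Cellular growth and morphology are examined on day +5.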

[11] = Cytotoxicity at 10 ug/mL against normal mouse fibroblasts (C3H cells) cells; type: cell-based; outline: as §1
[12] = Cytotoxicity at 20 ug/mL against normal mouse fibroblasts (C3H cells) cells; type: cell-based; outline: as §1
[13] = Cytotoxicity at 5 ug/mL against normal mouse fibroblasts (C3H cells) cells; type: cell-based; outline: as §1
[14] = Percent inhibition at 10 ug/mL for focus formation on day +10, using MSV assay on C3H cells without the addition of helper virus; type: functional; conditions: Mus musculus; outline: as §2
[15] = Percent inhibition at 10 ug/mL for focus formation on day +5, using MSV assay on C3H cells with optimal amount of helper virus; type: functional; conditions: Mus musculus; outline: as §2
[16] = Percent inhibition at 10 ug/mL for focus formation on day +5, using MSV assay on C3H cells without the addition of helper virus; type: functional; conditions: Mus musculus; outline: as §2
[17] = Percent inhibition at 20 ug/mL for focus formation on day +10, using MSV assay on C3H cells without the addition of helper virus; type: functional; conditions: Mus musculus; outline: as §2
[18] = Percent inhibition at 20 ug/mL for focus formation on day +5, using MSV assay on C3H cells with optimal amount of helper virus; type: functional; conditions: Mus musculus; outline: as §2
[19] = Cytotoxic dose that inhibit multiplication of normal fibroblasts; conditions: mouse, read-out: CD50 (the source's name); outline: as §3
[20] = Percent inhibition at 5 ug/mL for focus formation on day +10, using MSV assay on C3H cells without the addition of helper virus; type: functional; conditions: Mus musculus; outline: as §2
[21] = Percent inhibition at 5 ug/mL for focus formation on day +5, using MSV assay on C3H cells with optimal amount of helper virus; type: functional; conditions: Mus musculus; outline: as §2
[22] = Percent inhibition at 5 ug/mL for focus formation on day +5, using MSV assay on C3H cells without the addition of helper virus; type: functional; conditions: Mus musculus; outline: as §2
[23] = Percent inhibition at 20 ug/mL for focus formation on day +5, using MSV assay on C3H cells without the addition of helper virus; type: functional; conditions: Mus musculus; outline: as §2
[24] = Percent inhibition at 3 ug/mL for focus formation on day +10, using MSV assay on C3H cells without the addition of helper virus; type: functional; conditions: Mus musculus; outline: as §2
[25] = Percent inhibition at 3 ug/mL for focus formation on day +5, using MSV assay on C3H cells with optimal amount of helper virus; type: functional; conditions: Mus musculus; outline: as §2
[26] = Percent inhibition at 3 ug/mL for focus formation on day +5, using MSV assay on C3H cells without the addition of helper virus; type: functional; conditions: Mus musculus; outline: as §2
[27] = system: Murine leukemia virus; assay: Inhibitory dose against MSV titer in the absence of Murine leukemia virus on day +10; type: functional, Mus musculus; conditions: read-out: ID50 (the source's name); outline: as §2
[28] = Cytotoxicity at 10 ug/mL against MSV transformed (S+L-cells) cells; type: cell-based; conditions: mouse; outline: as §1
[29] = Cytotoxicity at 20 ug/mL against MSV transformed (S+L-cells) cells; type: cell-based; conditions: mouse; outline: as §1
[30] = Cytotoxicity at 5 ug/mL against MSV transformed (S+L-cells) cells; type: cell-based; conditions: mouse; outline: as §1
[31] = Percent inhibition at 10 ug/mL for focus formation using MLV assay on S+L- cells; type: functional; conditions: Mus musculus
[32] = Percent inhibition at 3 ug/mL for focus formation using MLV assay on S+L- cells; type: functional; conditions: Mus musculus
[33] = Percent inhibition at 5 ug/mL for focus formation using MLV assay on S+L- cells; type: functional; conditions: Mus musculus
[34] = Toxic effect on S+L-cell colony formation; type: toxicity; conditions: mouse, S+L- cells; read-out: TD50 (the source's name)
Outline: (§4)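 S+L- (MSV-transformed 3T3 FL) cells grown in McCoy's 5a with 10% heat-inactivated fetal calf serum and antibiotics. Plating efficiency assay: 200 cells seeded per 35-mm well; product added at various concentrations 24 h after seeding. Colonies stained with May Grunwald Giemsa and counted on day +9. Colony formation expressed relative to untreated controls taken as 100% plating efficiency.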

[35] = Cytotoxicity at 50 ug/mL against normal mouse fibroblasts (C3H cells) cells; type: cell-based; outline: as §1
[36] = Percent inhibition at 100 ug/mL for focus formation on day +10, using MSV assay on C3H cells without the addition of helper virus; type: functional; conditions: Mus musculus; outline: as §2
[37] = Percent inhibition at 100 ug/mL for focus formation on day +5, using MSV assay on C3H cells with optimal amount of helper virus; type: functional; conditions: Mus musculus; outline: as §2
[38] = Percent inhibition at 30 ug/mL for focus formation on day +5, using MSV assay on C3H cells without the addition of helper virus; type: functional; conditions: Mus musculus; outline: as §2
[39] = Percent inhibition at 30 ug/mL for focus formation on day +10, using MSV assay on C3H cells without the addition of helper virus; type: functional; conditions: Mus musculus; outline: as §2
[40] = Percent inhibition at 30 ug/mL for focus formation on day +5, using MSV assay on C3H cells with optimal amount of helper virus; type: functional; conditions: Mus musculus; outline: as §2
[41] = Percent inhibition at 50 ug/mL for focus formation on day +10, using MSV assay on C3H cells without the addition of helper virus; type: functional; conditions: Mus musculus; outline: as §2
[42] = Percent inhibition at 50 ug/mL for focus formation on day +5, using MSV assay on C3H cells with optimal amount of helper virus; type: functional; conditions: Mus musculus; outline: as §2
[43] = Percent inhibition at 50 ug/mL for focus formation on day +5, using MSV assay on C3H cells without the addition of helper virus; type: functional; conditions: Mus musculus; outline: as §2
[44] = Toxic effect on C3H cell colony formation; type: toxicity, cell-based; conditions: mouse, C3H cells; read-out: TD50 (the source's name); outline: as §1
[45] = Cytotoxicity at 50 ug/mL against MSV transformed (S+L-cells) cells; type: cell-based; conditions: mouse; outline: as §1
[46] = Percent inhibition at 100 ug/mL for focus formation using MLV assay on S+L- cells; type: functional; conditions: Mus musculus
[47] = Percent inhibition at 30 ug/mL for focus formation using MLV assay on S+L- cells; type: functional; conditions: Mus musculus
[48] = Percent inhibition at 50 ug/mL for focus formation using MLV assay on S+L- cells; type: functional; conditions: Mus musculus
[49] = Toxic effect on S+L- cell colony formation; type: toxicity; conditions: mouse, S+L- cells; read-out: TD50 (the source's name); outline: as §4
[50] = Percent inhibition at 100 ug/mL for focus formation on day +5, using MSV assay on C3H cells without the addition of helper virus; type: functional; conditions: Mus musculus; outline: as §2
[51] = Percent inhibition at 2.5 ug/mL for focus formation on day +5, using MSV assay on C3H cells with optimal amount of helper virus; type: functional; conditions: Mus musculus; outline: as §2

CC1OC(c2nc3c(N)cccn3n2)C(O)C(O)C1O (stereo unspecified)
Colony formation [1]: 115%
Colony formation [2]: 108%
inhibition at 200 µg/mL [3]: 0%
inhibition at 200 µg/mL [4]: 11%
inhibition at 200 µg/mL [5]: 0%
Colony formation [6]: 94%
IC50 [7]: 200 µg/mL
inhibition at 200 µg/mL [8]: 50%
Colony formation [9]: 83%

C[C@@H]1O[C@@H](c2nc3c([N+](=O)[O-])cccn3n2)[C@H](O)[C@H](O)[C@@H]1O
CC50 [10]: 400 µg/mL (≈ 1290 µM)

CC1OC(c2nc3c([N+](=O)[O-])cccn3n2)=CC(O)C1O (stereo unspecified)
Colony formation [11]: 27%
Colony formation [12]: 2%
Colony formation [13]: 71.5%
inhibition at 10 µg/mL [14]: 58%
inhibition at 10 µg/mL [15]: 50%
inhibition at 10 µg/mL [16]: 64%
inhibition at 20 µg/mL [17]: 70%
inhibition at 20 µg/mL [18]: 76%
CC50 [19]: 62.5 µg/mL (≈ 214 µM)
inhibition at 5 µg/mL [20]: 30%
inhibition at 5 µg/mL [21]: 26%
inhibition at 5 µg/mL [22]: 44%
inhibition at 20 µg/mL [23]: 91%
inhibition at 3 µg/mL [24]: 0%
inhibition at 3 µg/mL [25]: 39%
inhibition at 3 µg/mL [26]: 15%
IC50 [27]: 9 µg/mL (≈ 30.8 µM)
Colony formation [28]: 18%
Colony formation [29]: 0%
Colony formation [30]: 49%
inhibition at 10 µg/mL [31]: 82.5%
inhibition at 3 µg/mL [32]: 30%
inhibition at 5 µg/mL [33]: 50%
CC50 [34]: 5 µg/mL (≈ 17.1 µM)

C[C@@H]1O[C@@H](c2nc3c([N+](=O)[O-])cccn3n2)[C@H](O)[C@H](O)[C@H]1O
CC50 [10]: 500 µg/mL (≈ 1610 µM)

CC1OC(c2nc3c([N+](=O)[O-])cccn3n2)C(O)C(O)C1=O (stereo unspecified)
Colony formation [1]: 76%
Colony formation [2]: 21%
Colony formation [35]: 109%
inhibition at 100 µg/mL [36]: 42%
inhibition at 100 µg/mL [37]: 78%
inhibition at 30 µg/mL [38]: 35%
inhibition at 30 µg/mL [39]: 0%
inhibition at 30 µg/mL [40]: 31%
inhibition at 50 µg/mL [41]: 14%
inhibition at 50 µg/mL [42]: 46%
inhibition at 50 µg/mL [43]: 54%
CC50 [44]: 150 µg/mL (≈ 487 µM)
IC50 [27]: 145 µg/mL (≈ 470 µM)
Colony formation [6]: 0%
Colony formation [45]: 81%
IC50 [7]: 43 µg/mL
inhibition at 100 µg/mL [46]: 80%
inhibition at 30 µg/mL [47]: 35%
inhibition at 50 µg/mL [48]: 55%
CC50 [49]: 73 µg/mL (≈ 237 µM)
inhibition at 100 µg/mL [50]: 67%
Colony formation [9]: 25%

O=[N+]([O-])c1cccn2nc([C@@H]3O[C@H](CO)[C@@H](O)[C@H]3O)nc12
inhibition at 2.5 µg/mL [51]: 47%
inhibition at 5 µg/mL [21]: 62%
Colony formation [28]: 46%
Colony formation [30]: 79.6%
